Hits are enriched below; roughly 2.5% of the tested compounds scored in any of these assays.
ADAM10 inh: inhibitors of human ADAM10. O14672. recombinant ADAM10, EDANS/DABCYL FRET peptide cleavage, 3 h. inhibition, % at 7 µM. 0.62% of 370,000 active. AID 720582;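 active = inhibition above a per-campaign cutoff equal to the mean of compounds falling between control-based bounds plus 3 SD, cut at about 20% in these data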
KLK7 zymogen act: proKLK7 (human) activation, primary screen; 0.9% of 370,000 active; purified proKLK7, EDANS-DABCYL substrate fluorescence; 100% is mature enzyme control, 0% vehicle; AID 652039; activation, % at 7 µM;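 active = activation above the mean of all tested compounds plus 3 SD, computed per campaign excluding outliers beyond control limits, cut at about 13% in these data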
Target sequence (P49862 whole entry, looked up): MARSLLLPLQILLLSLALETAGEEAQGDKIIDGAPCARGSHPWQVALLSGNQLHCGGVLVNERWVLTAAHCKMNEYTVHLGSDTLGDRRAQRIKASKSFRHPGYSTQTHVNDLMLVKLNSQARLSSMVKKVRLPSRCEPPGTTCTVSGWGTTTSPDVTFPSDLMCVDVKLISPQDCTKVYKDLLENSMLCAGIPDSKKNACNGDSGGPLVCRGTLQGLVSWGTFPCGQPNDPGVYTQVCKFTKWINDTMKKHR
ADAM17 inh: ADAM17 inhibition, QFRET primary screen; P78536; inhibition, % at 6.95 µM; AID 720648; recombinant ADAM17, EDANS/DABCYL FRET peptide cleavage; 0.83% of 370,000 active;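 active = inhibition above the mean of compounds lying between control limits plus 3 SD, set per campaign, cut at about 8.5% in these data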
NR2E3 ag-1: NR2E3 (human) agonism | inhibition of corepressor binding, % at 4.78 µM | GST-NR2E3/biotin-RetCOR TR-FRET, 1536-well | 0.12% of 320,000 active;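 active = percent inhibition above the cutoff of mean plus 3 SD of all tested compounds, set per screening campaign, cut at about 20% in these data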
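Test system – NR2E3–RetCOR corepressor complex · Quantity – NR2E3 fusion 1.35 nM · Buffer or medium – Tris pH 7.5 · Incubation – Compound–protein incubation for 5 h at 4 °C · Technique – TR-FRET, Eu(K)-anti-GST donor, streptavidin-D2 acceptor, ex 340, em 617/671 nm · Evaluation – percent inhibition of 671/617 nm emission ratio versus biotin and DMSO controls · Plate – 1536-well format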
JMJD2C inh: human JMJD2C demethylase inhibition; 0.069% of 330,000 active; inhibition, % at 2.35 µM; Q9H3R0; GST-JMJD2C(1-420) H3K9me3 demethylation, DELFIA europium;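 active = more than half of a compound's replicate wells show inhibition beyond 50%, single wells judged on their own value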;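 note: signal counts dimethyl H3K9 product captured on neutravidin plate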
Target sequence (Q9H3R0 1-420 limits assumed): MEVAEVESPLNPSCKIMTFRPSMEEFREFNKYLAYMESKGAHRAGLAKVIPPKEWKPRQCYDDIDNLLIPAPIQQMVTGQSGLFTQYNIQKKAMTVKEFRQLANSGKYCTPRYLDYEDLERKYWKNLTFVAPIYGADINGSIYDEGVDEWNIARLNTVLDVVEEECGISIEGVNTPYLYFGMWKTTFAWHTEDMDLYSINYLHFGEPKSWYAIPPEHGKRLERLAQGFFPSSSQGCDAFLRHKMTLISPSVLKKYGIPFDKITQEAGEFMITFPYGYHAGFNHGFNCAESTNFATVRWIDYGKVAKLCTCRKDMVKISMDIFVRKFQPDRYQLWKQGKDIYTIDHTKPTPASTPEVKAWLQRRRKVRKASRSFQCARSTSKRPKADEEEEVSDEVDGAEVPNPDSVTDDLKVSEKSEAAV
NR2E3 ag-2: agonists of human NR2E3 nuclear receptor | CHO-S Gal4-NCOR/VP16-NR2E3 two-hybrid, luciferase | inhibition of corepressor binding, % at 3.98 µM | 0.35% of 360,000 active | AID 602229;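 active = inhibition above the mean of all tested compounds plus 3 SD, cut at about 70% in these data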;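 note: higher means lower luciferase signal from less NR2E3 corepressor binding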
ADAM10 confirm: human ADAM10 inhibition, confirmation; inhibition, % at 6.95 µM; 1% of 2,100 active; shares compounds with ADAM10 inh; ADAM10 QFRET peptide cleavage, EDANS fluorescence; AID 743208;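 active = inhibition above about 20% chosen separately for each screening run, limit read from the data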
ADAM17 counter: inhibits human ADAM17 in ADAM10 exosite counter-screen; shares compounds with ADAM10 inh; ADAM17 QFRET peptide cleavage, EDANS fluorescence; inhibition, % at 6.95 µM; 0.5% of 2,100 active;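 active = mean triplicate inhibition above the solvent-only control wells' mean plus 3 SD, cut at about 12% in these data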
ADAM10 counter: counter-screen for ADAM17 exosite inhibitors: inhibitors of human ADAM10; shares compounds with ADAM17 inh; recombinant ADAM10, EDANS/DABCYL FRET peptide cleavage, 3 h; inhibition, % at 6.95 µM; 47% of 2,900 active;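 active = mean inhibition over the triplicate runs exceeds the activity threshold set in the earlier primary screen, cut at about 20% in these data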
ADAM17 confirm: confirmation of inhibitors of human ADAM17; inhibition, % at 6.95 µM; recombinant ADAM17, EDANS/DABCYL QFRET peptide cleavage; shares compounds with ADAM17 inh; 65% of 2,900 active;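 active = mean inhibition across replicates above the hit cutoff set in the primary screen, cut at about 8.5% in these data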
Large screens that a line does not name were inactive (follow-up assays come after a bar, where shown); ! = a repeat was not active.

COc1ccc(/C=N/NC(=O)C2(C)NC(C)(C)Cc3ccccc32)cc1 (stereo not drawn)	none
COc1cccc(-c2csc(NC(=O)Nc3ccccc3)n2)c1	ADAM10 inh 25 | ADAM10 confirm inactive | ADAM17 counter inactive
C=CCN1CCc2cc(O)c(O)cc2C(c2ccccc2)C1 (stereo not drawn)	ADAM10 inh 21 | ADAM10 confirm inactive | ADAM17 counter inactive
Cc1cccc(CNC(=O)Cn2ccc3cc(S(=O)(=O)N4CCCCCC4)ccc32)c1	none
Cc1c(C(=O)Nc2c3c(nn2C(C)(C)C)CS(=O)(=O)C3)cccc1[N+](=O)[O-]	none
Cc1ccc(NS(=O)(=O)c2ccc(-n3cccn3)cc2)c(C)c1	none
Cc1cccc(C)c1OCC(O)Cn1nnc2ccccc21 (stereo not drawn)	none
O=C(CSC(=S)N1CCCC1)c1cc(Br)cc(Br)c1O	JMJD2C inh 58 (no result: NR2E3 ag-2)
COc1ccc(C(=O)c2c[nH]c3ccccc23)cc1	ADAM17 inh 11.2 | ADAM10 counter inactive | ADAM17 confirm inactive
CC(=O)Nc1ccc(S(=O)(=O)NCC(=O)OCC(=O)NCc2ccc3c(c2)OCO3)cc1	ADAM17 inh 9.6 (no result: NR2E3 ag-1) | ADAM10 counter inactive | ADAM17 confirm inactive
Cc1ccc(-c2ccc(CN3C(CC(C)C)C(=O)N(Cc4cn(CCC5OCCO5)nn4)CCS3(=O)=O)cc2)cc1 (stereo not drawn)	ADAM10 inh 26, ADAM17 inh 9.8 (no result: NR2E3 ag-1, JMJD2C inh) | ADAM10 confirm inactive | ADAM17 counter inactive | ADAM10 counter 26 | ADAM17 confirm 23
CC(C)c1ccc(S(=O)(=O)Nc2ccc(SC(F)F)cc2)cc1	ADAM10 inh 41, ADAM17 inh 19 | ADAM10 confirm inactive | ADAM17 counter inactive | ADAM10 counter 26 | ADAM17 confirm 15
Cc1cccc(C)c1OCC(O)Cn1c2ccccc2c2ccccc21 (stereo not drawn)	ADAM10 inh 20.4, ADAM17 inh 12.2 | ADAM10 confirm inactive | ADAM17 counter inactive | ADAM10 counter 20.6 | ADAM17 confirm 12.7
C[C@@H]1OCN(C)[C@H]2C[C@H]3c4[nH]c5cccc(-c6ccc7c(c6)OCO7)c5c4CCN3C[C@@H]12	none (no result: NR2E3 ag-1, JMJD2C inh, NR2E3 ag-2)
OC(c1ccc2c(c1)OCO2)c1ncc(-c2cccc(C(F)(F)F)c2)[nH]1 (stereo not drawn)	ADAM10 inh 20 (no result: NR2E3 ag-1, JMJD2C inh) | ADAM10 confirm inactive | ADAM17 counter inactive
Cc1cccc(COc2ccccc2C(=O)N(C)CC(=O)Nc2cccc(F)c2)c1	ADAM10 inh 23, ADAM17 inh 11 | ADAM10 confirm inactive | ADAM17 counter inactive | ADAM10 counter inactive | ADAM17 confirm 13
Cc1cccc(-c2nn(-c3ccccc3)cc2C(=O)Nc2cccc(S(=O)(=O)NC3=NCCC3)c2)c1	none
CC1(C(=O)N2CCC(CC3CC(c4cccc(Br)c4)=NO3)(C(=O)NCC3CCCCC3)CC2)CC1 (stereo not drawn)	ADAM10 inh 25 | ADAM10 confirm inactive | ADAM17 counter inactive
Cc1cccc(NC(=O)Cn2c(=O)n(CCc3c[nH]c4ccccc34)c(=O)c3cccnc32)c1	ADAM10 inh 20, ADAM17 inh 10 (no result: NR2E3 ag-2) | ADAM10 confirm inactive | ADAM17 counter inactive | ADAM10 counter 27 | ADAM17 confirm 17
O=C(Nc1ccc2[nH]c(=S)sc2c1)Nc1ccccc1F	ADAM10 inh 23.7 | ADAM10 confirm inactive | ADAM17 counter inactive
COc1ccc(Cl)c(NC(=O)C/C(C)=N/NC(=O)CCc2ccccc2)c1	ADAM10 inh 25, ADAM17 inh 11 | ADAM10 confirm inactive | ADAM17 counter inactive | ADAM10 counter inactive | ADAM17 confirm inactive
CC(=O)c1cccc(NC(=O)N2CCC(NC(=O)C3CCCCC3)CC2)c1	none
Cc1ccc(S(=O)(=O)N(C)CC(O)Cn2c3ccccc3c3ccccc32)cc1 (stereo not drawn)	ADAM17 inh 11.2 | ADAM10 counter 21.4 | ADAM17 confirm 11.3
CCOC(=O)c1cc(C#N)c(Oc2ccccc2OC)nc1-c1ccccc1	none
Cc1cccnc1C1=NOC(Cc2ccccc2)C(=O)N1Cc1ccc2c(c1)OCO2 (stereo not drawn)	none (no result: NR2E3 ag-1, JMJD2C inh)
CN(C)C1=NCCN1CCc1cccc(F)c1	none
CCOC(=O)[C@]12CCCC=C1N(Cc1cccc3ccccc13)C(=O)[C@H](CC(=O)NCc1cccs1)C2	ADAM10 inh 27, ADAM17 inh 10 (no result: NR2E3 ag-1, JMJD2C inh) | ADAM10 confirm inactive | ADAM17 counter inactive | ADAM10 counter 26 | ADAM17 confirm 16
O=C(COC(=O)c1c2c(nc3ccccc13)CCCC2)Nc1ccc2c(c1)OCO2	ADAM10 inh 23.9 | ADAM10 confirm inactive | ADAM17 counter inactive
CC(C)(C)OC(=O)NCc1cc(F)ccc1/C=C/S(=O)(=O)NC1CCCC1	none (no result: NR2E3 ag-1, JMJD2C inh, NR2E3 ag-2)
O=C(CSc1nc2ccccc2c(=O)n1-c1ccc(F)c(Cl)c1)Nc1cccc(S(=O)(=O)N2CCOCC2)c1	ADAM10 inh 20, ADAM17 inh 10 | ADAM10 confirm inactive | ADAM17 counter inactive | ADAM10 counter 30 | ADAM17 confirm 20
O=S(=O)(/N=C(/Nc1ccc(Cl)c(S(=O)(=O)Nc2ccccc2Cl)c1)c1ccc(F)cc1)c1ccccc1	ADAM10 inh 22.4!, ADAM17 inh 12.4! | ADAM10 confirm inactive | ADAM17 counter inactive | ADAM10 counter 36.4 | ADAM17 confirm 18.4
COc1ccccc1CCC(=O)N(C)CC(=O)Nc1ccc(Cl)c(C(F)(F)F)c1	ADAM10 inh 22 | ADAM10 confirm inactive | ADAM17 counter inactive
CCc1cc2c(=O)c(-c3nc4ccccc4n3C)coc2c(CN2CCN(C)CC2)c1O	none
COc1ccc(C)c2sc(N(CCCN(C)C)C(=O)c3ccc(S(=O)(=O)N4CCc5ccccc5C4)cc3)nc12	ADAM10 inh 30.8 | ADAM10 confirm 21.2 | ADAM17 counter inactive
Cc1cccc(C)c1NC(=O)CNc1ccccc1	ADAM17 inh 11.0 | ADAM10 counter inactive | ADAM17 confirm inactive
Cc1cccc(NC(=O)c2ccc(C3SCC(=O)N3CCc3ccccc3)cc2)c1C (stereo not drawn)	ADAM10 inh 21 | ADAM10 confirm inactive | ADAM17 counter inactive

Source: PubChem
